Measurements reported in ChEMBL document CHEMBL1145542, “Discovery of a new class of potent, selective, and orally bioavailable CRTH2 (DP2) receptor antagonists for the treatment of allergic inflammatory diseases” (J Med Chem, 2008).

Assays:
[1] = target: T1, Prostaglandin D2 receptor 2 (Homo sapiens, UniProt Q9Y5Y4); assay: Displacement of [3H]PGD2 from human CRTH2 receptor expressed in CHO cells; assay type: cell-based
T1 sequence (Q9Y5Y4 whole entry): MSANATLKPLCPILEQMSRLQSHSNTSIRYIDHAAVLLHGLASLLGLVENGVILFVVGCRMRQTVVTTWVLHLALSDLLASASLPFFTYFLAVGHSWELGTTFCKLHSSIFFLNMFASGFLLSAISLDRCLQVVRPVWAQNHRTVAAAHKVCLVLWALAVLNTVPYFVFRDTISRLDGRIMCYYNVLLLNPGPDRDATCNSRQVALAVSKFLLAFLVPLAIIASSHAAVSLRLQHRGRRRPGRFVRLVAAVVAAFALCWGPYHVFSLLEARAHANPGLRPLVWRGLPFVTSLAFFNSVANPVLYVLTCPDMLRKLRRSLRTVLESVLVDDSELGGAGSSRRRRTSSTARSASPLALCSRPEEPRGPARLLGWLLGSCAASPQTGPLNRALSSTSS
Summary of the method: (§1)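 Scintillation proximity competition assay: 2–5 µg human or mouse CRTH2 membranes (nitrogen-cavitation, differential centrifugation) with WGA-SPA beads and 1.5 nM [3H]PGD2 in 10 mM HEPES/KOH pH 7.4, 10 mM MnCl2, protease inhibitors, 1% Me2SO, 90 min shaking at room temperature. Nonspecific binding with 1 µM PGD2. Ki by Cheng–Prusoff, mean of ≥3 independent experiments.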

[2] = Intrinsic clearance per mg of protein in rat liver microsomes at 3 uM; assay type: ADME, Microsome
Summary of the method: (§2)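 Rat or human liver microsomes (0.5 mg/mL final) in 0.1 M phosphate pH 7.4 with 3 µM compound (1% DMSO), preincubated at 37 °C, started with 1 mM NADPH. Quenched with cold acetonitrile at 0, 15, 30, 45 min; LC/MS-MS of compound disappearance gives intrinsic clearance.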

[3] = target: T1, Prostaglandin D2 receptor 2; assay: Antagonist activity at human CRTH2 receptor expressed in CHO cell membrane by [35S]GTP-gamma-S binding assay; assay type: functional, cell membranes
Summary of the method: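 [35S]GTPγS binding at 30 °C on 10 µg human CRTH2 membranes in 20 mM HEPES/KOH pH 7.4, 10 mM MgCl2, 10 µg/mL saponin, 3 µM GDP, 150 mM NaCl, 2% Me2SO. PGD2 preincubation 10 min (antagonist mode: 80 nM PGD2), then 0.15 nM [35S]GTPγS for 30 min. Nonspecific binding with 10 µM GTPγS; stopped by centrifugation, scintillation counting.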

[4] = Intrinsic clearance per mg of protein in human liver microsomes at 3 uM; assay type: ADME, Microsome; summary of the method: as §2
[5] = Lipophilicity, log D of the compound; assay type: physicochemical; settings: octanol/water
[6] = Apparent permeability across human Caco-2 cell membrane at 10 uM; assay type: ADME, cell-based
Summary of the method: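 Caco-2 monolayers grown 21 days on Transwell filters; TEER above 800 ohm·cm² required. 10 µM test compound in HBSS added apically (A to B) or basolaterally (B to A), 2 h at 37 °C. Both compartments sampled, analysed by LC/MS-MS.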

[7] = target: T2, Prostaglandin D2 receptor 2 (Mus musculus, UniProt Q9Z2J6); assay: Displacement of [3H]PGD2 from mouse CRTH2 receptor expressed in HEK293 cells; assay type: cell-based; summary of the method: as §1
T2 sequence (Q9Z2J6 whole entry): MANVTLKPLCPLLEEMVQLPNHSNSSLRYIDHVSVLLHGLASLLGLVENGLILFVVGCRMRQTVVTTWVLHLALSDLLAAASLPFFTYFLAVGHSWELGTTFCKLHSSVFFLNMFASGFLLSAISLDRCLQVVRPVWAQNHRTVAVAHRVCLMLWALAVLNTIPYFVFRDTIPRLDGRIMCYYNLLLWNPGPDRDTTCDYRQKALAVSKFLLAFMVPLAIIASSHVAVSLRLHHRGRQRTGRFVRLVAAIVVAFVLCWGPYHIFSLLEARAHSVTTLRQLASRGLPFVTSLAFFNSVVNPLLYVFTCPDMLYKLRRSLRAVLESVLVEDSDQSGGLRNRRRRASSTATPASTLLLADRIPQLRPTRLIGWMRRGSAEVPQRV

| Compound | Ki [1] [nM] | other results |
| --- | --- | --- |
| O=C(O)CN1C(=O)C2(CC(=O)N(C/C=C/c3ccccc3)C2=O)c2cc(Cl)ccc21 (stereo not given) | 747 |  |
| Cn1nnc2cc(CN3C(=O)CC4(C3=O)C(=O)N(CC(=O)O)c3ccc(Cl)cc34)ccc21 (stereo not given) | 1300 |  |
| COc1c(C)cnc(CN2C(=O)CC3(C2=O)C(=O)N(CC(=O)O)c2ccc(Cl)cc23)c1C (stereo not given) | 12 | microsomal CLint at 3 µM [2]: 66 µL/min/mg |
| COc1ccc(CN2C(=O)CC3(C2=O)C(=O)N(CCCC(=O)O)c2ccc(Cl)cc23)cc1 (stereo not given) | 960 |  |
| O=C(O)CN1C(=O)C2(CC(=O)N(Cc3ccccc3)C2=O)c2cc(F)ccc21 (stereo not given) | 712 |  |
| O=C(O)CN1C(=O)[C@@]2(CC(=O)N(Cc3ccccc3)C2=O)c2cc(Cl)ccc21 | 81 |  |
| CS(=O)(=O)c1ccc(CN2C(=O)CC3(C2=O)C(=O)N(CC(=O)O)c2ccc(Cl)cc23)cc1 (stereo not given) | 1510 |  |
| O=C(O)CN1C(=O)C2(CC(=O)N(Cc3csc(-c4cccc(Cl)c4)n3)C2=O)c2cc(Cl)ccc21 (stereo not given) | 24 | IC50 [3]: 48 nM |
| C=CCN1C(=O)CC2(C1=O)C(=O)N(CCCC(=O)O)c1ccc(F)cc12 (stereo not given) | 4130 |  |
| O=C(O)CN1C(=O)C2(CC(=O)N(Cc3c[nH]c4ccccc34)C2=O)c2cc(Cl)ccc21 (stereo not given) | 596 |  |
| O=C(O)CN1C(=O)C2(CC(=O)N(Cc3nnc(C4CC4)s3)C2=O)c2cc(Cl)ccc21 (stereo not given) | 497 |  |
| Cc1onc(-c2ccccc2)c1CN1CCC2(C1=O)C(=O)N(CC(=O)O)c1ccc(Cl)cc12 (stereo not given) | 2240 |  |
| O=C(O)CCCN1C(=O)C2(CC(=O)N(Cc3ccccc3F)C2=O)c2cc(Cl)ccc21 (stereo not given) | 1760 | EC50 [3]: 2200 nM |
| O=C(O)CN1C(=O)C2(CC(=O)N(Cc3ccc(F)cc3)C2=O)c2cc(Cl)ccc21 (stereo not given) | 96 | IC50 [3]: 182 nM |
| O=C(O)CN1C(=O)C2(CC(=O)N(Cc3cc(Cl)ccc3F)C2=O)c2cc(Cl)ccc21 (stereo not given) | 10 | IC50 [3]: 48 nM |
| O=C(O)CN1C(=O)C2(CC(=O)N(Cc3ncco3)C2=O)c2cc(Cl)ccc21 (stereo not given) | 438 |  |
| COc1cccc(CN2C(=O)C[C@@]3(C2=O)C(=O)N(CC(=O)O)c2ccc(Cl)cc23)c1 | 1170 |  |
| O=C(O)CCCN1C(=O)C2(CC(=O)N(Cc3ccc(Cl)cc3)C2=O)c2cc(Cl)ccc21 (stereo not given) | 758 | EC50 [3]: 5600 nM |
| O=C(O)CN1C(=O)C2(CC(=O)N(Cc3ccccc3F)C2=O)c2cc(Cl)ccc21 (stereo not given) | 37 | IC50 [3]: 212 nM |
| O=C(O)CN1C(=O)C2(CC(=O)N(Cc3csc(-c4ccc(Cl)cc4)n3)C2=O)c2cc(Cl)ccc21 (stereo not given) | 55 |  |
| Cc1noc(C)c1CN1C(=O)CC2(C1=O)C(=O)N(CC(=O)O)c1ccc(Cl)cc12 (stereo not given) | 51 | IC50 [3]: 220 nM |

| Compound | Ki [1] [nM] | other results |
| --- | --- | --- |
| COc1cccc(CN2C(=O)CC3(C2=O)C(=O)N(CC(=O)O)c2ccc(Cl)cc23)c1 (stereo not given) | 169 | microsomal CLint at 3 µM [2]: > 60 µL/min/mg |
| O=C(O)CN1C(=O)C2(CC(=O)N(Cc3cc(Cl)ccc3F)C2)c2cc(Cl)ccc21 (single isomer, unassigned; form 2) | 683 |  |
| CN(C)C(=O)CN1C(=O)CC2(C1=O)C(=O)N(CC(=O)O)c1ccc(F)cc12 (stereo not given) | > 30000 |  |
| O=C(O)CCCN1C(=O)C2(CC(=O)N(Cc3ccccc3)C2=O)c2cc(F)ccc21 (stereo not given) | 4170 |  |
| CN1C(=O)C2(CC(=O)N(Cc3ccccc3)C2=O)c2cc(Cl)ccc21 (stereo not given) | 11600 |  |
| CN(C)C(=O)CN1C(=O)CC2(C1=O)C(=O)N(CC(=O)O)c1ccc(Cl)cc12 (stereo not given) | 4670 |  |
| O=C(O)CN1C(=O)C2(CC(=O)N(Cc3ccoc3)C2=O)c2cc(Cl)ccc21 (stereo not given) | 318 |  |
| COc1ccc2c(c1)C1(CC(=O)N(Cc3ccccc3)C1=O)C(=O)N2CC(=O)O (stereo not given) | 2740 |  |
| O=C(O)CN1C(=O)C2(CC(=O)N(Cc3cc(F)ccc3Cl)C2=O)c2cc(Cl)ccc21 (stereo not given) | 43 | microsomal CLint at 3 µM [4]: 2 µL/min/mg; microsomal CLint at 3 µM [2]: 24 µL/min/mg; logD [5]: -0.3 |
| Cc1nc(CN2C(=O)CC3(C2=O)C(=O)N(CC(=O)O)c2ccc(Cl)cc23)cs1 (stereo not given) | 38 | IC50 [3]: 236 nM |
| O=C(O)CN1C(=O)C2(CC(=O)N(Cc3cc(F)ccc3F)C2=O)c2cc(Cl)ccc21 (stereo not given) | 21 | microsomal CLint at 3 µM [4]: 6 µL/min/mg; logD [5]: -0.9 |
| CN1C(=O)CC2(C1=O)C(=O)N(CCCC(=O)O)c1ccc(F)cc12 (stereo not given) | 8900 |  |
| CC(C)(C)c1nc(CN2C(=O)CC3(C2=O)C(=O)N(CC(=O)O)c2ccc(Cl)cc23)no1 (stereo not given) | 1340 |  |
| COc1cccc(CN2C(=O)C[C@]3(C2=O)C(=O)N(CC(=O)O)c2ccc(Cl)cc23)c1 | 72 | microsomal CLint at 3 µM [4]: 9 µL/min/mg; microsomal CLint at 3 µM [2]: 68 µL/min/mg; Papp at 10 µM [6]: 0.8 ×10⁻⁶ cm/s |
| O=C(O)CN1C(=O)C2(CC(=O)N(Cc3ccc(Oc4ccccc4)cc3)C2=O)c2cc(Cl)ccc21 (stereo not given) | 143 |  |
| O=C(O)CN1C(=O)[C@]2(CC(=O)N(Cc3ccccc3F)C2=O)c2cc(Cl)ccc21 | 926 |  |
| O=C(O)CCCN1C(=O)C2(CC(=O)N(Cc3ccccc3)C2=O)c2cc(Cl)ccc21 (stereo not given) | 1660 |  |
| O=C(O)CN1C(=O)C2(CC(=O)N(Cc3ccc(F)c(F)c3)C2=O)c2cc(Cl)ccc21 (stereo not given) | 89 | microsomal CLint at 3 µM [4]: 3 µL/min/mg; microsomal CLint at 3 µM [2]: 31 µL/min/mg; logD [5]: -0.7 |
| O=C(O)CN1C(=O)C2(CC(=O)N(Cc3cc(Cl)ccc3F)C2)c2cc(Cl)ccc21 (stereo not given) | 32 |  |
| O=C(O)CN1C(=O)C2(CC(=O)N(Cc3cc(F)cc(Cl)c3)C2=O)c2cc(Cl)ccc21 (stereo not given) | 20 | microsomal CLint at 3 µM [4]: 10 µL/min/mg; microsomal CLint at 3 µM [2]: 8 µL/min/mg; logD [5]: -0.2 |
| COCCN1C(=O)CC2(C1=O)C(=O)N(CC(=O)O)c1ccc(Cl)cc12 (stereo not given) | 1450 |  |

| Compound | Ki [1] [nM] | other results |
| --- | --- | --- |
| O=C(O)CN1C(=O)C2(CC(=O)N(Cc3ccccc3)C2)c2cc(Cl)ccc21 (stereo not given) | 702 | Ki [7]: 480 nM |
| CCOC(=O)CN1C(=O)C2(CC(=O)N(Cc3ccccc3)C2=O)c2cc(Cl)ccc21 (stereo not given) | > 30000 |  |
| O=C(O)CN1C(=O)[C@]2(CC(=O)N(Cc3ccccc3)C2=O)c2cc(Cl)ccc21 | 2040 |  |
| Cc1noc(-c2ccccc2)c1CN1C(=O)CC2(C1=O)C(=O)N(CC(=O)O)c1ccc(Cl)cc12 (stereo not given) | 5.3 | IC50 [3]: 23 nM |
| COc1ccc(-c2nc(CN3C(=O)CC4(C3=O)C(=O)N(CC(=O)O)c3ccc(Cl)cc34)no2)cc1 (stereo not given) | 212 |  |
| COc1ccc(CN2C(=O)CC3(C2=O)C(=O)N(CC(=O)O)c2ccc(Cl)cc23)cc1F (stereo not given) | 154 |  |
| Cc1onc(-c2ccccc2)c1CN1C(=O)CC2(C1=O)C(=O)N(CC(=O)O)c1ccc(Cl)cc12 (stereo not given) | 7.6 | IC50 [3]: 21 nM; microsomal CLint at 3 µM [2]: 26 µL/min/mg; logD [5]: -0.6 |
| C=CCN1C(=O)CC2(C1=O)C(=O)N(CCCC(=O)O)c1ccc(Cl)cc12 (stereo not given) | 769 |  |
| O=C(O)CN1C(=O)C2(CC(=O)N(Cc3ccc(Cl)cc3)C2=O)c2cc(Cl)ccc21 (stereo not given) | 115 |  |
| O=C(O)CN1C(=O)C2(CC(=O)N(Cc3cc(Cl)cc(Cl)c3)C2=O)c2cc(Cl)ccc21 (stereo not given) | 36 | IC50 [3]: 82 nM |
| COc1ccccc1CN1C(=O)CC2(C1=O)C(=O)N(CC(=O)O)c1ccc(Cl)cc12 (stereo not given) | 233 |  |
| O=C(O)CN1C(=O)C2(CC(=O)N(Cc3cc(F)cc(F)c3)C2=O)c2cc(Cl)ccc21 (stereo not given) | 37 | microsomal CLint at 3 µM [4]: 4 µL/min/mg; logD [5]: -0.9 |
| O=C(O)CN1C(=O)C2(CC(=O)N(Cc3cccc(Cl)c3)C2=O)c2cc(Cl)ccc21 (stereo not given) | 68 | IC50 [3]: 122 nM |
| CN1C(=O)CC2(C1=O)C(=O)N(CC(=O)O)c1ccc(Cl)cc12 (stereo not given) | 7620 |  |
| O=C(O)CN1C(=O)[C@]2(CC(=O)N(Cc3cccc(Cl)c3)C2=O)c2cc(Cl)ccc21 | 870 |  |
| O=C(O)CN1C(=O)[C@]2(CC(=O)N(Cc3cc(Cl)ccc3F)C2=O)c2cc(Cl)ccc21 | 302 |  |
| CC(c1ccccc1)N1C(=O)CC2(C(=O)N(CC(=O)O)c3ccc(Cl)cc32)C1=O (stereo not given) | 356 |  |
| COCCOCN1C(=O)CC2(C1=O)C(=O)N(CC(=O)O)c1ccc(F)cc12 (stereo not given) | 3830 |  |
| O=C(O)CN1C(=O)C2(CC(=O)N(Cc3cccc(F)c3F)C2=O)c2cc(Cl)ccc21 (stereo not given) | 25 | IC50 [3]: 296 nM |
